Results from ChEMBL document CHEMBL1152649, “Synthesis, cytotoxicity and human telomerase inhibition activities of a series of 1,2-heteroannelated anthraquinones and anthra[1,2-d]imidazole-6,11-dione homologues” (2009).

Assays:
[1] = Cytotoxicity against human H1299 cells at 1 uM after 48 hrs by MTT assay; type: functional; settings: NCI-H1299, 48 h
Outline: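 H1299 non-small cell lung cancer cells were grown in RPMI 1640 with 10% FBS, penicillin and streptomycin at 37 °C under 5% CO2. About 2 × 10³ cells per well were seeded and left 24 h. Compounds were dissolved fresh in DMSO, diluted into complete medium and applied for 48 h. MTT was then added for 4 h at 37 °C, followed by lysis buffer (20% SDS, 50% DMF) for 16 h, and absorbance was read at 550 nm.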

A549 = assay: Antiproliferative activity against human A549 cells assessed as cell growth at 10 uM; type: functional; settings: read-out: Activity
Outline: (§1)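 NCI 60 cell line panel, single-dose screen (10^-5 M) run by the developmental therapeutics program protocol. Results are given as growth percent of treated cells relative to untreated control cells for each line.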

HOP-62 = assay: Antiproliferative activity against human HOP62 cells assessed as cell growth at 10 uM; type: functional; settings: read-out: Activity; outline: as §1
[2] = Antiproliferative activity against human Hs 578T cells assessed as cell growth at 10 uM; type: functional; settings: read-out: Activity; outline: as §1
OVCAR-3 = assay: Antiproliferative activity against human OVCAR-3 cells assessed as cell growth at 10 uM; type: functional; settings: read-out: Activity; outline: as §1
OVCAR-4 = assay: Antiproliferative activity against human OVCAR4 cells assessed as cell growth at 10 uM; type: functional; settings: read-out: Activity; outline: as §1
CCRF-CEM = assay: Antiproliferative activity against human CCRF-CEM cells assessed as cell growth at 10 uM; type: functional; settings: read-out: Activity; outline: as §1
786-0 = assay: Antiproliferative activity against human 786-0 cells assessed as cell growth at 10 uM; type: functional; settings: read-out: Activity; outline: as §1
A498 = assay: Antiproliferative activity against human A498 cells assessed as cell growth at 10 uM; type: functional; settings: read-out: Activity; outline: as §1
TK-10 = assay: Antiproliferative activity against human TK10 cells assessed as cell growth at 10 uM; type: functional; settings: read-out: Activity
Outline: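 NCI 60 cell line panel, single dose (10^-5 M), run per the Developmental Therapeutics Program protocol (one dose mean graph). Each result is the growth percentage of treated cells relative to untreated control cells.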

M14 = assay: Antiproliferative activity against human M14 cells assessed as cell growth at 10 uM; type: functional; settings: read-out: Activity; outline: as §1
Malme-3M = assay: Antiproliferative activity against human MALME-3M cells assessed as cell growth at 10 uM; type: functional; settings: read-out: Activity; outline: as §1
SK-MEL-28 = assay: Antiproliferative activity against human SK-MEL-28 cells assessed as cell growth at 10 uM; type: functional; settings: read-out: Activity; outline: as §1
PC-3 = assay: Antiproliferative activity against human PC3 cells assessed as cell growth at 10 uM; type: functional; settings: read-out: Activity; outline: as §1
SNB-19 = assay: Antiproliferative activity against human SNB19 cells assessed as cell growth at 10 uM; type: functional; settings: read-out: Activity; outline: as §1
HCT-15 = assay: Antiproliferative activity against human HCT15 cells assessed as cell growth at 10 uM; type: functional; settings: read-out: Activity; outline: as §1
KM12 = assay: Antiproliferative activity against human KM12 cells assessed as cell growth at 10 uM; type: functional; settings: read-out: Activity; outline: as §1
[3] = molecular target: Telomerase reverse transcriptase (Homo sapiens) (UniProt O14746); assay: Inhibition of TERT in human H1299 cells assessed as residual transcriptional activity at 100 uM after 24 hrs by SEAP reporter gene assay; values are per cent of control
MDA-MB-468 = assay: Antiproliferative activity against human MDA-MB-468 cells assessed as cell growth at 10 uM; type: functional; settings: read-out: Activity; outline: as §1
RXF 393 = assay: Antiproliferative activity against human RXF393 cells assessed as cell growth at 10 uM; type: functional; settings: read-out: Activity; outline: as §1

Chain of Telomerase reverse transcriptase (Homo sapiens) (O14746 whole entry): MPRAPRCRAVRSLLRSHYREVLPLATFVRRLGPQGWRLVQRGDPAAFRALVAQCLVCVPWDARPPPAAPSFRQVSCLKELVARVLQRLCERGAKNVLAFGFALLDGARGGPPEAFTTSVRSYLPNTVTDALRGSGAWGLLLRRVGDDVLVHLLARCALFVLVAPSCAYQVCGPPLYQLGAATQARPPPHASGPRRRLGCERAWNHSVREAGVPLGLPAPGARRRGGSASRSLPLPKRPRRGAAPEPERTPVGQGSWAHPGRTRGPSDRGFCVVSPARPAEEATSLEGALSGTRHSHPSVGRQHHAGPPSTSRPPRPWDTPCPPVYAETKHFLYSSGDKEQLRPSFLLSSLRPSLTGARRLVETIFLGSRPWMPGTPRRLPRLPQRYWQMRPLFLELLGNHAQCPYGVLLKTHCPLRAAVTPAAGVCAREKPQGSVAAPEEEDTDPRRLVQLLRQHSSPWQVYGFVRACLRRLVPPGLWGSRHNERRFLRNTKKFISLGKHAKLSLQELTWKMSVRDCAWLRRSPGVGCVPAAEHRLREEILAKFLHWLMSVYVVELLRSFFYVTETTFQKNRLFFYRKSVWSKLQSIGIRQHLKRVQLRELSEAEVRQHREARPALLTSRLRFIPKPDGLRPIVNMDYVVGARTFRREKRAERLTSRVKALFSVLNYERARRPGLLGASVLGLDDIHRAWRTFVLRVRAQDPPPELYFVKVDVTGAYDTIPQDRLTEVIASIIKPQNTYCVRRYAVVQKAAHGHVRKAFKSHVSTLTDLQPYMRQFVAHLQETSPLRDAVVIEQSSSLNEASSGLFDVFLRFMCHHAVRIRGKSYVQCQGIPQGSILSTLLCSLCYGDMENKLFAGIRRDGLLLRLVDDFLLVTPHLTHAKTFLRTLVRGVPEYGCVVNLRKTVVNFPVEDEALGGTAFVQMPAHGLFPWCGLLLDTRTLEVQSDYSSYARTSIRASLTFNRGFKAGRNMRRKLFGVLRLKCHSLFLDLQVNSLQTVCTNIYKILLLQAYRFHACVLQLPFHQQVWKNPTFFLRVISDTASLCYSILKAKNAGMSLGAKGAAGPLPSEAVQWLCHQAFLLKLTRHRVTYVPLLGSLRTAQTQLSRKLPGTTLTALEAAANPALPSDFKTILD

| SMILES | viability at 1 µM [1] [%] | growth at 10 µM (A549) [%] | growth at 10 µM (HOP-62) [%] | growth at 10 µM [2] [%] | growth at 10 µM (OVCAR-3) [%] | growth at 10 µM (OVCAR-4) [%] | growth at 10 µM (CCRF-CEM) [%] | growth at 10 µM (786-0) [%] | growth at 10 µM (A498) [%] | growth at 10 µM (TK-10) [%] | growth at 10 µM (M14) [%] | growth at 10 µM (Malme-3M) [%] | growth at 10 µM (SK-MEL-28) [%] | growth at 10 µM (PC-3) [%] | growth at 10 µM (SNB-19) [%] | growth at 10 µM (HCT-15) [%] | growth at 10 µM (KM12) [%] | residual activity [3] [%] | growth at 10 µM (MDA-MB-468) [%] | growth at 10 µM (RXF 393) [%] |
| --- | --- | --- | --- | --- | --- | --- | --- | --- | --- | --- | --- | --- | --- | --- | --- | --- | --- | --- | --- | --- |
| COc1cc(-c2nc3ccc4c(c3[nH]2)C(=O)c2ccccc2C4=O)ccc1O | 71 | 97.9 | 116 | 167 | 125 | 83 | 94.7 | 109 | 122 | 174 | 114 | 107 | 132 | 88.1 | 97.4 | 103 | 113 | 8 |  |  |
| CC1(C)Nc2ccc3c(c2N1)C(=O)c1ccccc1C3=O | 98 | 94.6 |  | 68.4 | 78.2 | 80.1 | 74 | 86.2 | 80.6 | 62.4 | 83.7 | 155 | 129 |  | 94.3 | 64.6 | 51.5 | 9 | 77.2 | 85.1 |
| Cc1ccc(-c2nc3ccc4c(c3[nH]2)C(=O)c2ccccc2C4=O)cc1 | 75 | 55.7 | 110 | 138 | 96.1 | 96.8 | 101 | 113 | 176 | 154 | 106 | 97.6 | 154 | 87.6 | 97.8 | 100 | 106 | 29 |  |  |
| O=C1c2ccccc2C(=O)c2c1ccc1nc(-c3ccccc3)[nH]c21 | 79 | 79 | 109 | 30.4 | 69.2 | 73.4 | 86.3 | 111 | 77 | 82 | 101 | 74.5 | 60.4 | 52.5 | 102 | 86.3 | 75.5 | 10 |  |  |
